Results as given in ChEMBL document CHEMBL4808214, “Structure-activity relationship studies in substituted sulfamoyl benzamidothiazoles that prolong NF-κB activation” (Bioorg Med Chem, 2021).

Experiments:
THP-1 = test: Cytotoxicity against human THP-1 cells assessed as cell viability at 5 uM measured after 18 hrs by MTT assay relative to control; type: cell-based; conditions: thp-1, 18 h
How it was run: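 THP-1 cells were plated at 10^5/well in RPMI with 10% FBS and penicillin/streptomycin, then given compound at 5 μM final (0.5% DMSO) for 18 h. MTT at 0.5 mg/mL was added for 4–6 h, followed by SDS/HCl lysis buffer overnight. Absorbance was read at 570 nm against a 650 nm reference. Viability was normalized to DMSO as 100%.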

[1] = target: Nuclear factor NF-kappa-B complex (Homo sapiens) (UniProt Q00653+P19838+Q04206); test: Activation of NF-kappaB in human THP1-Blue NF-kappaB cells co-expressing NFkappaB-inducible SEAP assessed as increase in SEAP activity at 5 uM measured after 20 hrs by quanti-blue based colorimetric assay relative to control; type: cell-based; conditions: filed as activator
Sequence of Nuclear factor NF-kappa-B complex (Homo sapiens) (P19838 whole entry, looked up): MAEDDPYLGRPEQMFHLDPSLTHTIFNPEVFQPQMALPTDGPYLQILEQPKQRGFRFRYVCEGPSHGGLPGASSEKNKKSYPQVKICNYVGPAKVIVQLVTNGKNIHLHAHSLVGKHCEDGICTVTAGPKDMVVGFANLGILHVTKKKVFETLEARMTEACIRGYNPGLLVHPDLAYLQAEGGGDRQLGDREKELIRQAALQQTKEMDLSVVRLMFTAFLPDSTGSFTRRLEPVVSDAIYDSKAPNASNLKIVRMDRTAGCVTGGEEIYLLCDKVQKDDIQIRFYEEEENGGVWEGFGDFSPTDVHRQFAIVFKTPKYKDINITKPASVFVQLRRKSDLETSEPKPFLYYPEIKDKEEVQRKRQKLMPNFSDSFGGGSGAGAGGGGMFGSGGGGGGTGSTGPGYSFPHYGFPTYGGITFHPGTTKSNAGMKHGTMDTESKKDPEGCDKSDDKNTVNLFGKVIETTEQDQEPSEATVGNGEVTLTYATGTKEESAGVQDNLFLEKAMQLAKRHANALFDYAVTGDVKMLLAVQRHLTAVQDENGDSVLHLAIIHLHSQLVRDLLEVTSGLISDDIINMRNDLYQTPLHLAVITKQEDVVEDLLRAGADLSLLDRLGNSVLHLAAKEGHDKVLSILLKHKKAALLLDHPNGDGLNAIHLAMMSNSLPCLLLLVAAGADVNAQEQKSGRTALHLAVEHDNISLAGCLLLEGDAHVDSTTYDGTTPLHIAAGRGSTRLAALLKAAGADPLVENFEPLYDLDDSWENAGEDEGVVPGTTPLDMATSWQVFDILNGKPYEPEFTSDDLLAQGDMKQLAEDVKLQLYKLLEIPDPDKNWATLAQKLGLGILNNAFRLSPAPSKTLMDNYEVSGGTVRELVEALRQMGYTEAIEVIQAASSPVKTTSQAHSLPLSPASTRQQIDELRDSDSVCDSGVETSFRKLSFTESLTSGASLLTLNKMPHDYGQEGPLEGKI
Sequence of Nuclear factor NF-kappa-B complex (Homo sapiens) (Q00653 whole entry, looked up): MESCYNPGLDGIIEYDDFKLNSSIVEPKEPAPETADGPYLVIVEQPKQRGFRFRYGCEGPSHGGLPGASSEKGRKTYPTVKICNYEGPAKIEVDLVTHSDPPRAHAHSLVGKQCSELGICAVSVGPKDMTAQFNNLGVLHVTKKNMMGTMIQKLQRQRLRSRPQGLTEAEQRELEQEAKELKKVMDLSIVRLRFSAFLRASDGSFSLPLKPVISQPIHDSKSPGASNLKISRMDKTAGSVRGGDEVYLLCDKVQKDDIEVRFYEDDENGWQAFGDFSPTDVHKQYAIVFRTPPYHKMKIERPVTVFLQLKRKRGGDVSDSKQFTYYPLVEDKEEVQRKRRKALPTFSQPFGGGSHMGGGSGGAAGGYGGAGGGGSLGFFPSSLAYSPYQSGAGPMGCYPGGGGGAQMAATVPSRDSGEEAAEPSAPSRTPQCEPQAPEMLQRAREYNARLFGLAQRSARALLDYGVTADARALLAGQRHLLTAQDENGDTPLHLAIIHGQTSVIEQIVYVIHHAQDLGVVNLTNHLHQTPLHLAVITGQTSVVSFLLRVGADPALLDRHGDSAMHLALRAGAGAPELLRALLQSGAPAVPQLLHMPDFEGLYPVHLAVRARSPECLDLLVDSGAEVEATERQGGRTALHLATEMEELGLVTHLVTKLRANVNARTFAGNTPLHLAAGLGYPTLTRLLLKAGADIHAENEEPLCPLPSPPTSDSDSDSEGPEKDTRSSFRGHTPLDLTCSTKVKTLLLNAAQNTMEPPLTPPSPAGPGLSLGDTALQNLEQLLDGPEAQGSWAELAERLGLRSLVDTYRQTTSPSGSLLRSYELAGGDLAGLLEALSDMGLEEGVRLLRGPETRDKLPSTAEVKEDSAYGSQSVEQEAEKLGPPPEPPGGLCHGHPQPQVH
Sequence of Nuclear factor NF-kappa-B complex (Homo sapiens) (Q04206 whole entry, looked up): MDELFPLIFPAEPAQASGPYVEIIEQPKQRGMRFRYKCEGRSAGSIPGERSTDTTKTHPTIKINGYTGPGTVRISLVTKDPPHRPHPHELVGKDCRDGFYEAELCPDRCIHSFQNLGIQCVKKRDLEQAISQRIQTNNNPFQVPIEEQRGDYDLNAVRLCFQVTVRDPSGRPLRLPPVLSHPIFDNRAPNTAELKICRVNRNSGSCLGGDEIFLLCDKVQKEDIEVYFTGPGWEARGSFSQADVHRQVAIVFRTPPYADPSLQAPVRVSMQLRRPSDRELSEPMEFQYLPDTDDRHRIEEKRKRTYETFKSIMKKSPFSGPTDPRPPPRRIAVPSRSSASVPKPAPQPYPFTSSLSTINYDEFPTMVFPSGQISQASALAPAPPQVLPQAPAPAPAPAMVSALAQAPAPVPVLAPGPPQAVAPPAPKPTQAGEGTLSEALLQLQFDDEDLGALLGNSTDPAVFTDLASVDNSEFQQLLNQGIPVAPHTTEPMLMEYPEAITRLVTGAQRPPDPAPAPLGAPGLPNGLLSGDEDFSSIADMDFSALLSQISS
How it was run: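 THP1-Blue NF-κB reporter cells plated at 10^5/well in RPMI with 10% FBS, penicillin/streptomycin and Normocin. Compound added at 5 μM final (0.5% DMSO), then incubated 20 h. Secreted SEAP in the supernatant was read colorimetrically with QuantiBlue at 630 nm. Two-point normalization set vehicle (0.5% DMSO) as 100% and a reference activator as 200%.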

Structure (SMILES)	Activity [1]	Activity (THP-1)
Cc1ccc(C)c(-c2ccc(NC(=O)c3ccc(S(=O)(=O)N4CCCCC4)cc3)nc2)c1		93%
Cc1ccc(C)c(-c2nc(NC(=O)c3ccc(S(=O)(=O)N4CCCCC4)cc3)sc2-c2ccco2)c1		106%
CCCN1CCN(S(=O)(=O)c2ccc(C(=O)Nc3nc(-c4cc(C)ccc4C)cs3)cc2)CC1		80%
O=C(Nc1nc(-c2cccc3ccccc23)cs1)c1ccc(S(=O)(=O)N2CCCCC2)cc1	198%	93%
CCc1csc(NC(=O)c2ccc(S(=O)(=O)N3CCCCC3)cc2)n1		120%
Cc1ccc(C)c(-c2csc(NC(=O)c3ccc(S(=O)(=O)N4CCCCC4)nc3)n2)c1		89%
CCCc1csc(NC(=O)c2ccc(S(=O)(=O)N3CCCCC3)cc2)n1		115%
Cc1ccccc1-c1csc(NC(=O)c2ccc(S(=O)(=O)N3CCCCC3)cc2)n1		98%
CC(C)(C)Cc1csc(NC(=O)c2ccc(S(=O)(=O)N3CCCCC3)cc2)n1	101%	116%
CCCN(CC)S(=O)(=O)c1ccc(C(=O)Nc2nc(-c3cc(C)ccc3C)cs2)cc1	183%	104%
Cc1ccc(C)c(-c2csc(NC(=O)c3ccc(SC4CCCCC4)cc3)n2)c1		85%
CCCCN(CCCC)S(=O)(=O)c1ccc(C(=O)Nc2nc(-c3cc(C)ccc3C)cs2)cc1	102%	
C#CCN(C(=O)c1ccc(S(=O)(=O)N2CCCCC2)cc1)c1nc(-c2cc(C)ccc2C)cs1		102%
Cc1ccc(C)c(-c2ccc(NC(=O)c3ccc(S(=O)(=O)N4CCCCC4)cc3)cn2)c1		93%
CCCC#Cc1sc(NC(=O)c2ccc(S(=O)(=O)N3CCC(CCC)CC3)cc2)nc1-c1cc(C)ccc1Br	111%	97%
Cc1ccc(C)c(-c2csc(NC(=O)c3ccc(S(=O)(=O)NC4CCCCC4)cc3)n2)c1		91%
Cc1cccc(-c2csc(NC(=O)c3ccc(S(=O)(=O)N4CCCCC4)cc3)n2)c1		98%
CCCC#Cc1sc(NC(=O)c2ccc(S(=O)(=O)N3CCCCC3)cc2)nc1-c1cc(C)ccc1Br	202%	95%
Cc1ccc(C)c(-c2csc(NC(=O)c3ccc(S(=O)(=O)C4CCCCC4)cc3)n2)c1		82%
Cc1ccc(C)c(-c2cccc(NC(=O)c3ccc(S(=O)(=O)N4CCCCC4)cc3)n2)c1		94%
Cc1ccc(C)c(-c2nnc(NC(=O)c3ccc(S(=O)(=O)N4CCCCC4)cc3)s2)c1		90%
Cc1ccc(C)c(-c2csc(NC(=O)c3cccc(C(=O)N4CCCCC4)c3)n2)c1		88%
Cc1csc(NC(=O)c2ccc(S(=O)(=O)N3CCCCC3)cc2)n1		108%

More lines, main results first:

Activity [1]	Structure (SMILES)	Activity (THP-1)
179%	CCc1sc(NC(=O)c2ccc(S(=O)(=O)N3CCCCC3)cc2)nc1-c1cc(C)ccc1C	104%
99%	Cc1ccc(C)c(-c2nc(NC(=O)c3ccc(S(=O)(=O)N4CCCCC4)cc3)sc2N2CCCCC2)c1	89%
103%	Cc1ccc(C)c(-c2csc(NC(=O)c3ccc(S(=O)(=O)N4CCCCC4)s3)n2)c1	97%
101%	Cc1ccc(C)c(Cc2csc(NC(=O)c3ccc(S(=O)(=O)N4CCCCC4)cc3)n2)c1	100%
102%	CCOc1sc(NC(=O)c2ccc(S(=O)(=O)N3CCCCC3)cc2)nc1-c1cc(C)ccc1C	104%
264%	CCC#Cc1sc(NC(=O)c2ccc(S(=O)(=O)N3CCCCC3)cc2)nc1-c1cc(C)ccc1C	103%
101%	Cc1ccc(C)c(-c2csc(NC(=O)c3ccc(S(=O)(=O)N4CCNCC4)cc3)n2)c1	121%
98%	Cc1ccc(-c2csc(NC(=O)c3ccc(S(=O)(=O)N4CCCCC4)cc3)n2)c(C)c1	102%
99%	CC(C)(C)c1csc(NC(=O)c2ccc(S(=O)(=O)N3CCCCC3)cc2)n1	113%
127%	Cc1ccc(C)c(-c2csc(NC(=O)c3ccc(S(=O)(=O)N4CCCCC4)cc3Cl)n2)c1	87%
99%	Cc1ccc(C)c(-c2nc(NC(=O)c3ccc(S(=O)(=O)N4CCCCC4)cc3)sc2-c2ccccc2)c1	
101%	Cc1ccc(C)c(-c2csc(N(C)C(=O)c3ccc(S(=O)(=O)N4CCCCC4)cc3)n2)c1	97%
103%	Cc1ccc(C)c(-c2csc(NS(=O)(=O)c3ccc(C(=O)N4CCCCC4)cc3)n2)c1	69%
179%	Cc1cccc(-c2csc(NC(=O)c3ccc(S(=O)(=O)N4CCCCC4)cc3)n2)c1C	103%
109%	Cc1ccc2c(c1)-c1nc(NC(=O)c3ccc(S(=O)(=O)N4CCCCC4)cc3)sc1C2	89%
115%	Cc1ccc(C)c(-c2csc(NC(=O)c3ccc(S(=O)(=O)N4CCCCC4)c([N+](=O)[O-])c3)n2)c1	93%
118%	C#Cc1sc(NC(=O)c2ccc(S(=O)(=O)N3CCCCC3)cc2)nc1-c1cc(C)ccc1C	111%

Activity [1]	Structure (SMILES)	Activity (THP-1)
99%	COc1cc(S(=O)(=O)N2CCCCC2)ccc1C(=O)Nc1nc(-c2cc(C)ccc2C)cs1	
99%	Cc1ccc(C)c(-c2csc(NC(=O)c3ccc(C(=O)N4CCCCC4)cc3)n2)c1	88%
117%	CCCCCc1sc(NC(=O)c2ccc(S(=O)(=O)N3CCCCC3)cc2)nc1-c1cc(C)ccc1C	108%
109%	CCCCc1sc(NC(=O)c2ccc(S(=O)(=O)N3CCCCC3)cc2)nc1-c1cc(C)ccc1C	129%
125%	Cc1ccc(C)c(-c2csc(NC(=O)c3ccc(S(=O)(=O)N4CCCCC4)c(N)c3)n2)c1	92%
201%	CCOC1CCN(S(=O)(=O)c2ccc(C(=O)Nc3nc(-c4cc(C)ccc4C)cs3)cc2)CC1	117%
101%	CC(=O)N1CCN(S(=O)(=O)c2ccc(C(=O)Nc3nc(-c4cc(C)ccc4C)cs3)cc2)CC1	114%
97%	Cc1cc(C)cc(-c2csc(NC(=O)c3ccc(S(=O)(=O)N4CCCCC4)cc3)n2)c1	91%
203%	CCc1ccc(C)c(-c2csc(NC(=O)c3ccc(S(=O)(=O)N4CCCCC4)cc3)n2)c1	102%
99%	Cc1ccc(C)c(-c2csc(C(=O)Nc3ccc(S(=O)(=O)N4CCCCC4)cc3)n2)c1	91%
185%	Cc1cccc(C)c1-c1csc(NC(=O)c2ccc(S(=O)(=O)N3CCCCC3)cc2)n1	100%
103%	CCSc1sc(NC(=O)c2ccc(S(=O)(=O)N3CCCCC3)cc2)nc1-c1cc(C)ccc1C	
101%	C#Cc1ccc(C)c(-c2csc(NC(=O)c3ccc(S(=O)(=O)N4CCCCC4)cc3)n2)c1	92%
209%	Cc1ccc(C)c(-c2csc(NC(=O)c3ccc(S(=O)(=O)N4CCCCC4)c(Br)c3)n2)c1	90%
98%	Cc1ccc(-c2csc(NC(=O)c3ccc(S(=O)(=O)N4CCCCC4)cc3)n2)cc1C	
99%	COc1cc(C(=O)Nc2nc(-c3cc(C)ccc3C)cs2)ccc1S(=O)(=O)N1CCCCC1	
